Experimental data as given in ChEMBL document CHEMBL2375338, “Hydrolyzable tannins of tamaricaceous plants. V. Structures of monomeric-trimeric tannins and cytotoxicity of macrocyclic-type tannins isolated from Tamarix nilotica (1)” (J Nat Prod, 2013).

Key:
[1] = Cytotoxicity against human HPLF cells after 48 hrs by MTT assay; assay type: cell-based
Method in brief: (§1)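 Adherent cells seeded 5 × 10^3/well and grown 48 h, then medium replaced with fresh medium holding test compound (DMSO stock 20 mM; top well 100 μM, serial 2-fold dilutions, triplicate wells). After a further 48 h, cells were washed with PBS lacking Ca/Mg and given 0.2 mg/mL MTT for 4 h. Lysis was in DMSO and A540 was read. CC50 came from the dose–response curve.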

[2] = Cytotoxicity against human HGF cells after 48 hrs by MTT assay; assay type: cell-based; method in brief: as §1
[3] = Cytotoxicity against human HPC cells after 48 hrs by MTT assay; assay type: cell-based; method in brief: as §1
HSC-3 = experiment: Cytotoxicity against human HSC3 cells after 48 hrs by MTT assay; assay type: functional; conditions: HSC-3, 48 h; method in brief: as §1
HSC-4 = experiment: Cytotoxicity against human HSC4 cells after 48 hrs by MTT assay; assay type: functional; conditions: HSC-4, 48 h; method in brief: as §1
HSC-2 = experiment: Cytotoxicity against human HSC2 cells after 48 hrs by MTT assay; assay type: functional; conditions: HSC-2, 48 h; method in brief: as §1
HL-60 = experiment: Cytotoxicity against human HL60 cells after 48 hrs by trypan blue exclusion assay; conditions: HL-60, 48 h

Structure (SMILES)	CC50 at 48 h [1] [µM]	CC50 at 48 h [2] [µM]	CC50 at 48 h [3] [µM]	CC50 (HSC-3) [µM]	CC50 (HSC-4) [µM]	CC50 (HSC-2) [µM]	CC50 (HL-60) [µM]
O=C1O[C@@H]2O[C@@H]3COC(=O)c4cc(O)c(O)c(O)c4-c4c(cc(O)c(O)c4O)C(=O)O[C@H]3[C@H](OC(=O)c3cc(O)c(O)c(O)c3)[C@H]2OC(=O)c2cc(O)c(O)c(O)c2Oc2cc(cc(O)c2O)C(=O)O[C@@H]2O[C@@H]3COC(=O)c4cc(O)c(O)c(O)c4-c4c(cc(O)c(O)c4O)C(=O)O[C@H]3[C@H](OC(=O)c3cc(O)c(O)c(O)c3)[C@H]2OC(=O)c2cc(O)c(O)c(O)c2Oc2cc(cc(O)c2O)C(=O)O[C@@H]2O[C@@H]3COC(=O)c4cc(O)c(O)c(O)c4-c4c(cc(O)c(O)c4O)C(=O)O[C@H]3[C@H](OC(=O)c3cc(O)c(O)c(O)c3)[C@H]2OC(=O)c2cc(O)c(O)c(O)c2Oc2c(O)cc1cc2O	> 100	96.6	90.7	34.2	42.9	22.3	30.5
O=C1O[C@@H]2O[C@@H]3COC(=O)c4cc(O)c(O)c(O)c4-c4c(cc(O)c(O)c4O)C(=O)O[C@H]3[C@H](OC(=O)c3cc(O)c(O)c(O)c3)[C@H]2OC(=O)c2cc(O)c(O)c(O)c2Oc2cc(cc(O)c2O)C(=O)O[C@@H]2O[C@@H]3COC(=O)c4cc(O)c(O)c(O)c4-c4c(cc(O)c(O)c4O)C(=O)O[C@H]3[C@H](OC(=O)c3cc(O)c(O)c(O)c3)[C@H]2OC(=O)c2cc(O)c(O)c(O)c2Oc2c(O)cc1cc2O	> 100	95	84.3	24.3	28.7	19.9	54.2
O=C1O[C@@H]2O[C@@H]3COC(=O)c4cc(O)c(O)c(O)c4-c4c(cc(O)c(O)c4O)C(=O)O[C@H]3[C@H](OC(=O)c3cc(O)c(O)c(O)c3)[C@H]2OC(=O)c2cc(O)c(O)c(O)c2Oc2cc(cc(O)c2O)C(=O)O[C@@H]2O[C@H](CO)[C@@H](O)[C@H](OC(=O)c3cc(O)c(O)c(O)c3)[C@H]2OC(=O)c2cc(O)c(O)c(O)c2Oc2c(O)cc1cc2O	> 100	> 100	80.3	20.8	26.6	20.2	62
O=C1O[C@@H]2O[C@@H]3COC(=O)c4cc(O)c(O)c(O)c4-c4c(cc(O)c(O)c4O)C(=O)O[C@H]3[C@H](OC(=O)c3cc(O)c(O)c(O)c3)[C@H]2OC(=O)c2cc(O)c(O)c(O)c2Oc2c(O)cc(cc2O)C(=O)O[C@@H]2O[C@@H]3COC(=O)c4cc(O)c(O)c(O)c4-c4c(cc(O)c(O)c4O)C(=O)O[C@H]3[C@H](OC(=O)c3cc(O)c(O)c(O)c3)[C@H]2OC(=O)c2cc(O)c(O)c(O)c2Oc2c(O)cc1cc2O	> 100	93.6	88.3	47.8	43	23	55.9
O=C1O[C@@H]2O[C@@H]3COC(=O)c4cc(O)c(O)c(O)c4-c4c(cc(O)c(O)c4O)C(=O)O[C@H]3[C@H](OC(=O)c3cc(O)c(O)c(O)c3)[C@H]2OC(=O)c2cc(O)c(O)c(O)c2Oc2c(O)cc(cc2O)C(=O)O[C@@H]2O[C@H](CO)[C@@H](O)[C@H](OC(=O)c3cc(O)c(O)c(O)c3)[C@H]2OC(=O)c2cc(O)c(O)c(O)c2Oc2cc1cc(O)c2O	> 100	> 100	81	21.9	24.5	18.5	70.8
